These results are taken from ChEMBL document CHEMBL4513216, “Probing the Open Global Health Chemical Diversity Library for Multistage-Active Starting Points for Next-Generation Antimalarials” (ACS Infect Dis, 2020).

The series in a line: Toxicity liver stage against HepG2, at 10uM. The format is cell-based. Also noted: test concentration 10 uM, cell line HepG2-A16-CD81EGFP. The settings on record: human, HepG2-A16-CD81EGFP cells; read-out: INHIBITION
Summed up: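 Uninfected HepG2-A16-CD81EGFP cells, 3 × 10^3 per well, 1536-well, plated on prespotted compound at 10 μM final, parasite-free screening media added to match infected plates; puromycin 10 μM positive, DMSO 0.5% negative; run in parallel with 48 h PbLuc assay at 37 °C, 5% CO2; viability by CellTiter-Glo luminescence, normalized to controls.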
With `O=C(NC[C@H]1OC[C@@H](NC2COC2)[C@@H]1O)c1cccs1`, the cytotoxicity at 10 µM was 0.0331%.
The result for `Cc1nc(NC(=O)CN2C(=O)c3ccccc3NC2C(C)C)sc1C` (centres undefined) reads 0.585%.
Consider `Cn1ccc2c(C(=O)NC3CN4CCC3CC4)cccc21` (centres undefined), for which the cytotoxicity at 10 µM was -46.8%.
The result for `O=C1CSC(c2ccccc2)c2c(n(C3CCOCC3)[nH]c2=O)N1` (centres undefined) reads -4.69%.
The value for `Cc1ccnc(OC[C@]23COC[C@H]2CN(C(=O)c2cnccn2)C3)n1` was -7.1%.
The value for `O=C(N1CCCC1)N1Cc2nccn2CC(Cn2ncccc2=O)C1` (centres undefined) was 3.39%.
Consider `Cc1occc1C(=O)N1C[C@@H](C(=O)NCc2ccco2)C[C@H]2OCC[C@H]21`, for which the cytotoxicity at 10 µM amounted to 1.08%.
The result for `CCOc1cc(=O)n2c(c1C(=O)OCc1ccc(C)cc1)CCCC2` reads 3.11%; that for `COC(=O)c1cc2c(OC)c(OC)c(OC)cc2[nH]1`, -0.555%.
The result for `CNc1ccc(CC2CCCN(C(=O)c3cnccn3)C2)nn1` (centres undefined) reads -9.27%; that for `CNc1ncccc1CN1CCCCC1c1ccnc(N)n1` (centres undefined), -12.3%; that for `Cc1ncccc1Oc1nccnc1C1CCN(S(C)(=O)=O)CC1`, -7.88%.
The value for `CC(C)N(C)CCCNC(=O)c1cnn(C(C)(C)C)c1C(F)(F)F` was 7.25%.
With `CC1CN(C)CCN1C(=O)Cc1cc(Cl)c2c(c1)OCCO2` (centres undefined), the cytotoxicity at 10 µM was -3.47%.
Turning to `CN(C)CCOc1ccc(N(C)S(=O)(=O)c2cnn(C)c2)cc1`, the cytotoxicity at 10 µM was -13.3%.
The value for `CCNc1cc2c(nn1)CCN(C(=O)c1cc3c(s1)CCOC3)C2` was -8.51%; that for `Cc1cnn(C2CN(CC(O)COCc3ccc4c(c3)OCO4)C2)c1` (centres undefined) was -5.41%; that for `CCN(C)S(=O)(=O)N1CCCC1CC(=O)c1cccs1` (centres undefined) was -29%.
The value for `CC(c1cccc(O)c1)N(C)S(=O)(=O)c1cccnc1` (centres undefined) was 9.46%.
The result for `COC(=O)NCC(=O)NCC1(c2c(F)cccc2F)CCCC1` reads -3.56%; that for `CCCn1nnnc1COc1ccc(C(=O)OC)cc1`, -5.58%.
For the compound `c1cnnc(NCC2CN(CCn3cncn3)CCO2)c1` (centres undefined), the cytotoxicity at 10 µM was -3.16%.
The value for `CC(C)COC(C)C(=O)NCc1ccccc1Cn1ccnc1` (centres undefined) was 4.9%.
The result for `COc1cccc(OC)c1-c1ccnc2cc(CC(=O)N(C)C)nn12` reads -8.86%; that for `CCc1nn(C)c(Cl)c1CN(CCOC)Cc1cnn(C)c1`, -6.5%; that for `Cn1c(Cn2ccnc2)nnc1C1CCCN(Cc2ccncc2)C1` (centres undefined), 12.1%.
The value for `Cc1cc(CN(C)CC2(O)CCCN(CCC3CCCCC3)C2=O)no1` (centres undefined) was -14.4%.
`CCCc1nccn1-c1ccncc1`: the cytotoxicity at 10 µM was found to be 17.3%.
On to `CCc1cn[nH]c1C1CCCN(C(=O)c2cc(C(C)C)on2)C1` (centres undefined), for which the cytotoxicity at 10 µM was -8.6%.
For `COC(=O)c1ccn(CC(=O)Nc2nn(CC3CC3)c3ccccc23)n1`, the cytotoxicity at 10 µM was found to be 4.95%.
The result for `Cc1ccccc1-c1noc(-c2ccc(NCC3COCCO3)nc2)n1` (centres undefined) reads 3.41%.
The result for `O[C@@]1(CN2CCN(Cc3ccncc3)CC2)CCCN2CCCC[C@@H]21` reads 8.91%.
For `CC(Cn1cncn1)NCc1n[nH]c2c1CCCCC2` (centres undefined), the cytotoxicity at 10 µM is -4.39%.
The result for `Cc1nccn1Cc1nnc(C2CCCN(Cc3ccncc3)C2)n1C` (centres undefined) reads -1.63%; that for `CCc1nccn1C1CCCN(C(=O)CCOCC(F)(F)F)C1` (centres undefined), -9.39%.
The result for `CC1CCN(C(=O)C2(Cc3cc(C4CCOC4)no3)CCNCC2)CC1` (centres undefined) reads -3.04%; that for `CCN(CC)S(=O)(=O)N1CCc2nc(C3CCNCC3)ncc2C1`, -5.66%.
The value for `O=C(NCC1CCOCC1)[C@H]1C[C@@H]2CCN(Cc3ccccc3)C[C@H]2O1` was 1.03%; that for `FC(F)(F)CCc1ccnc(NC2CCC(n3cnnc3)CC2)n1` (centres undefined) was -6.71%.
